PLC-beta3 inh = blocks human PLC-beta3 enzyme activity; Q01970; Purified PLC-beta3, fluorogenic substrate, fluorescence; inhibition, % at 12.2 µM; 370,000 tested, 0.18% active; AID 720704; in the data active = inhibition above about 11%;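 also: 0% = median of compound wells on plate and 100% = full blocker control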
PLCg1 inh = inhibitors of human phospholipase C gamma1; 370,000 tested, 0.84% active; inhibition, % at 12.2 µM; purified PLC-gamma1, fluorogenic substrate, fluorescence
Rpn11 inh = Rpn11 (human) deubiquitinase inhibition. 360,000 tested, 0.59% active. AID 588493. inhibition, % at 20 µM. human 26S proteasome, Ub4-pepOG fluorescence polarization; 20S core pre-blocked with epoxomicin. O00487;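 active = inhibition at 20 µM, scaled to each plate's controls, above about 33%, limit read from the data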
UCH37 inh = blocks the human deubiquitinase UCH37; AID 588478; Q9Y5K5; purified proteasome/UCH37, Ub-AMC cleavage fluorescence; 330,000 tested, 0.33% active; inhibition, % (concentration not given with the values);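 active = mean inhibition over replicate wells above about 20%, limit read from the data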;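 also: 0% = compound-free wells with enzyme and 100% = wells lacking proteasome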
Target sequence (Q9Y5K5 whole entry, looked up): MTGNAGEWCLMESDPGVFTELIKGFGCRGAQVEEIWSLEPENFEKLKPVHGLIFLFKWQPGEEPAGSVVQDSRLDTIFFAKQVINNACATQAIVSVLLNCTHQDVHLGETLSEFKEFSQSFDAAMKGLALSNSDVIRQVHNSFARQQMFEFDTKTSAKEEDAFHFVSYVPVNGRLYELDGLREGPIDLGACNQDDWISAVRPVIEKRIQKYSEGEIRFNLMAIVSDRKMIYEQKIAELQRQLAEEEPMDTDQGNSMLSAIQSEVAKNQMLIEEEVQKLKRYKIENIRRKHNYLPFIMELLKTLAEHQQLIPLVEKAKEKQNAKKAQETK
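assay system = human UCH37 enzyme supplied as purified proteasome complex | amount = proteasome at 0.15 nM in the dispensed enzyme solution | schedule = 30 min compound-proteasome preincubation then 25 min substrate reaction, room temperature | measured by = fluorescence, ex 355 nm, em 460 nm | benchmarks = no-proteasome wells (full inhibition) and compound-free wells (no inhibition)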
PLCgamma1 ctr = counter-screen for PLC-beta3 inhibitors: inhibitors of human PLC-gamma1 | shares compounds with PLCg1 inh | purified PLC-gamma1, fluorogenic substrate, fluorescence | inhibition, % at 12.3 µM | 3,300 tested, 3.1% active | AID 743258
PLCbeta3 conf = human PLC-beta3 inhibition, confirmation. shares compounds with PLCg1 inh. purified PLC-beta3, fluorogenic substrate fluorescence. inhibition, % at 12.3 µM. 3,300 tested, 1% active. AID 743261; in the data active = inhibition above about 11%
* hit, by the source's call; . = no result given. Only some compounds are listed: those with a hit (about 1.7% of all), similar ones and a draw of the others. Rule as the data show it, unless noted: active = inhibition above about 9.5%; inactive = the rest.

SMILES	PLC-beta3 inh	PLCg1 inh	Rpn11 inh	UCH37 inh	PLCgamma1 ctr	PLCbeta3 conf
CC(=NNC(=O)c1sccc1C)c1cccnc1	.	.	.	5	.	.
CCOc1cc(C(=O)NN=CC2CC=CCC2)cc(OCC)c1OCC (stereo not drawn)	.	.	.	5	.	.
CC(=NNC(=O)CNC(=O)c1cccnc1)c1ccc(Cl)cc1	.	.	.	0	.	.
O=C1CC(N2CCN(c3ccc(F)cc3)CC2)C(=O)N1Cc1ccccc1 (stereo not drawn)	1	-2	1	2	.	.
C/C(=N\N=C1\NC(=O)CS1)c1cccs1	6	13*	-4	.	2	3
COc1ccc(Cl)cc1NC(=O)C/C(C)=N/NC(=O)c1ccccc1[N+](=O)[O-]	-7	1	5	.	.	.
Cc1cc(C)n(CCC(=O)NN=Cc2ccc(O)cc2)n1	.	.	.	2	.	.
O=C(NC(NC(=S)Nc1ccc(Cl)cc1)C(Cl)(Cl)Cl)c1ccco1 (stereo not drawn)	1	1	9	.	.	.
CC(=O)c1ccc(NC(=S)NC(NC(=O)c2ccco2)C(Cl)(Cl)Cl)cc1 (stereo not drawn)	12*	8	5	3	3	-1
c1ccc2oc(SCc3cn4ccsc4n3)nc2c1	9	9.5*	-5	4	-1	-1
C[C@H]1c2cccc(O)c2C(O)=C2C(=O)[C@]3(O)C(O)=C(C(N)=O)C(=O)[C@@H](N(C)C)[C@@H]3[C@@H](O)[C@@H]21	.	.	-9	2	.	.
Cc1ccc(NC(=O)c2cnccn2)cc1C	-1	11*	3	5	1	-7
COCCSc1ccccc1C(=O)Nc1nncs1	4	10*	5	6	-1	1
COC(=O)NN=Cc1cn(Cc2ccc(F)cc2)c2ccccc12	.	.	.	2	.	.
Cc1ncc([N+](=O)[O-])n1CCOC(=O)c1ccccc1	13*	10*	-4	5	-3	0
COc1ccc(-c2cc(CNC(=O)CN3CCN(C)CC3)on2)cc1	-369	9.5*	-1	5	-7	-2
CCN(c1cccc(C(F)(F)F)c1)S(=O)(=O)c1ccc2c(c1)CCN2C(C)=O	5	14*	-4	5	-9	-5
C=CCNC(=S)NN=Cc1ccc(-c2ccc(Cl)cc2Cl)o1	.	.	.	-94	.	.
O=C(/C=N/O)Nc1ccc(F)cc1	6	9.5*	-2	.	-6	-2
O=C(COc1ccccc1)NS(=O)(=O)c1ccccc1	-1	10.0*	0	4	-7	-1
Cc1ccc(OCCn2ccnc2)c([N+](=O)[O-])c1	-1	13*	0	6	-1	0
CC12c3ccccc3C(c3ccccc31)C1C(=O)N(c3cccnc3)C(=O)C12 (stereo not drawn)	10	12*	2	6	-4	-3
C=CC[C@@H](CC(=O)N(CCO)Cc1ccccc1)C(=O)NC[C@H](OC(=O)[C@@H](CC=C)Cc1ccc(F)cc1)c1ccccc1	4	10*	0	3	-5	-1
CCn1cc(C(=O)N2CCc3ccccc32)c(=O)c2cc(S(=O)(=O)N(C)C3CCCCC3)ccc21	5	10*	9	0	-3	-4
CC(=NN1CCN(Cc2ccccc2Cl)CC1)c1ccc(O)cc1	10	16*	.	.	-3	-4
SMILES	PLC-beta3 inh	PLCg1 inh	Rpn11 inh	UCH37 inh	PLCgamma1 ctr	PLCbeta3 conf
COc1ccc(CNCC(O)(c2ccc(Cl)cc2)c2ccc(Cl)cc2)cc1OC	6	9.8*	-1	4	-2	3
C/C(=N/NC(=O)c1cccs1)c1cccc(N)c1	-12	11*	0	.	-12	-9
Cc1cc(N2CCN(C(=O)Oc3ccc(-c4ccccc4)cn3)CC2)c2ccccc2n1	0	12*	.	.	2	-2
NC(=NOCc1ccccc1)c1nonc1N	.	.	.	6	.	.
COc1ccc(-n2ncc(S(=O)(=O)c3ccccc3)c2-c2ccc(Cl)cc2)cc1	3	5	6	3	.	.
CCOCCCNC(=O)CN1C(=O)COc2ccc(S(=O)(=O)N3CCCCCC3)cc21	-3	1	-13	1	.	.
O=C(O)c1cccc(-c2ccc(/C=c3/sc4nc5ccccc5n4c3=O)o2)c1	-13	18*	.	.	-182	-176
CSc1ccc(C(c2c(C(=O)O)[nH]c3ccccc23)c2c(C(=O)O)[nH]c3ccccc23)cc1	-22	-7	30	-10	.	.
CC(=O)c1ccc(N2CCC(c3cc(-c4ccc(Cl)cc4Cl)n[nH]3)CC2)c([N+](=O)[O-])c1	1	15*	-4	6	6	6
Cc1ccc(-n2c(C)cc(C=NNC(=O)c3ccncc3)c2C)c(C)c1	.	.	.	7	.	.
Cc1ccc(C(=O)OCC(=O)N2C(C)CCCC2C)s1 (stereo not drawn)	-3	-2	-4	0	.	.
O=C(CCSCc1ccccc1F)N1CCN(c2ccccn2)CC1	2	10.0*	-5	4	-7	-4
C=CCC[C@H](Cc1ccc(F)cc1)C(=O)OC[C@@H](Cc1c[nH]c2ccccc12)NC(=O)[C@H](CC=C)CC(=O)N(CCO)Cc1ccccc1	5	12*	9	.	-6	-2
COc1ccc(N2CC(C(=O)Nc3cccc(OC(C)C)c3)CC2=O)cc1 (stereo not drawn)	-8	1	5	4	.	.
Cc1cccc(Oc2ccc(C(=O)NC3CCSC3=O)cn2)c1C (stereo not drawn)	15*	4	1	5	-1	0
Cc1cc(Oc2ccc([N+](=O)[O-])cc2)nc(N2CCOCC2)n1	7	12*	-1	5	-1	-7
Nc1nonc1-n1nnc(C(=O)NN=Cc2ccccc2Cl)c1COc1ccc(F)cc1	.	.	.	4	.	.
CC1CN(c2ccc([N+](=O)[O-])c(NCCOc3ccccc3)c2)CCN1 (stereo not drawn)	11*	8	-1	12	0	1
O=[N+]([O-])c1ccc(CS(=O)(=O)c2ncn[nH]2)cc1	0	3	10	2	.	.
COc1cc(C(=O)NN=Cc2coc3ccccc3c2=O)cc(OC)c1OC	.	.	.	-30	.	.

Screening results deposited in PubChem by several laboratories.
